Measured values reported in ChEMBL document CHEMBL1921685, “Design and synthesis of triazolopyridazines substituted with methylisoquinolinone as selective c-Met kinase inhibitors” (Bioorg Med Chem Lett, 2011).

Key:
[1] = target: Hepatocyte growth factor receptor (Homo sapiens, UniProt P08581); test: Inhibition of recombinant c-met by HTRF assay
MKN-45 = test: Growth inhibition of c-met-amplified human MKN45 cells after 72 hrs by MTS assay; assay type: functional; conditions: MKN-45, 72 h
SNU-5 = test: Growth inhibition of c-met-amplified human SNU5 cells after 72 hrs by MTS assay; assay type: functional; conditions: SNU-5, 72 h
[2] = Growth inhibition of c-met-amplified human Hs 746T cells after 72 hrs by MTS assay; assay type: functional; conditions: Hs746T
NCI-N87 = test: Growth inhibition of c-met-independent human NCI-N87 cells after 72 hrs by MTS assay; assay type: functional; conditions: NCI-N87, 72 h
[3] = target: Macrophage-stimulating protein receptor (Homo sapiens, UniProt Q04912); test: Inhibition of RON
[4] = target: T1, Receptor-type tyrosine-protein kinase FLT3 (Homo sapiens, UniProt P36888); test: Inhibition of FLT3
T1 sequence (P36888 whole entry): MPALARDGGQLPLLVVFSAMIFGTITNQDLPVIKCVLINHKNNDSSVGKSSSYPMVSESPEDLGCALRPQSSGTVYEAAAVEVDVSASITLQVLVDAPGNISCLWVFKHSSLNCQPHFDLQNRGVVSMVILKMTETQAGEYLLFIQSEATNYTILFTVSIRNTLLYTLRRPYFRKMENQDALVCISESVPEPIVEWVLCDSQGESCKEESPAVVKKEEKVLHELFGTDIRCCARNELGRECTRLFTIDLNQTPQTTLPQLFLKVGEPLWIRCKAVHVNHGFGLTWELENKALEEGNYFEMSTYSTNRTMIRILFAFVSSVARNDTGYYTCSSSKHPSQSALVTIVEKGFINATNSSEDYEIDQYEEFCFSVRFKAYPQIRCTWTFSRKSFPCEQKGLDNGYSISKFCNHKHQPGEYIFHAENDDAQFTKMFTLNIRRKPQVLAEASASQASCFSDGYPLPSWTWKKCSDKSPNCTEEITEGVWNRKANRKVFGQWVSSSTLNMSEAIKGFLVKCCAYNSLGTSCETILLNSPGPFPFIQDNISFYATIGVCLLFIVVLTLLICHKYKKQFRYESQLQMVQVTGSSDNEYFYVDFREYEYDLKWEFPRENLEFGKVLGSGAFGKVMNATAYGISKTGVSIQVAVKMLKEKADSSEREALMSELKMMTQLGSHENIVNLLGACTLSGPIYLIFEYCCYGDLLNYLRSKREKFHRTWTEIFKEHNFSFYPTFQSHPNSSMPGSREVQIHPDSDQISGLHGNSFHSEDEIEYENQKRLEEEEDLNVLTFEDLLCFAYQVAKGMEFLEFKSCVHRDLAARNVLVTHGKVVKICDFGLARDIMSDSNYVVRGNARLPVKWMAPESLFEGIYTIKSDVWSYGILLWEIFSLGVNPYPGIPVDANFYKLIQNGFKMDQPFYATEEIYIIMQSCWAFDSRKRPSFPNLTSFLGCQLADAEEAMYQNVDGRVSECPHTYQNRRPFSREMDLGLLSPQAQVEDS

[5] = target: High affinity nerve growth factor receptor (Homo sapiens, UniProt P04629); test: Inhibition of TRKA
Aurora kinase A = target: T2, Aurora kinase A (Homo sapiens, UniProt O14965); test: Inhibition of AurA
T2 sequence (O14965 whole entry): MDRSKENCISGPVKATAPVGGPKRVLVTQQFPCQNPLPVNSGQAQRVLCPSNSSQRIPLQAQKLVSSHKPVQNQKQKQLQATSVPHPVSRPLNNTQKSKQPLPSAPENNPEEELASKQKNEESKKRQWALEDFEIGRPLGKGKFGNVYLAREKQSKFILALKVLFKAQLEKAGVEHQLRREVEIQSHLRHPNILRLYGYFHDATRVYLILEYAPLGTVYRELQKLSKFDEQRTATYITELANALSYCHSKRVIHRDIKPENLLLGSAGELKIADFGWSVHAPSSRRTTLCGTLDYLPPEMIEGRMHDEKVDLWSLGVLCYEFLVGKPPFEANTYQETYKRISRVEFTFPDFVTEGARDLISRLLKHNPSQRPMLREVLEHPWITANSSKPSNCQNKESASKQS

[6] = Cmax in rat at 10 mg/kg, po; assay type: ADME, organism-based; set-up: dose 10 mg/kg, route oral; conditions: in vivo
How it was run: (§1)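 Rat pharmacokinetics: 10 mg/kg dose given, three rats per group.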

[7] = AUC in rat at 10 mg/kg, iv; assay type: ADME, organism-based; set-up: dose 10 mg/kg, route intravenous; conditions: plasma; how it was run: as §1
[8] = AUC in rat at 10 mg/kg, po; assay type: ADME, organism-based; set-up: dose 10 mg/kg, route oral; conditions: plasma; how it was run: as §1
[9] = Clearance in rat at 10 mg/kg, iv; assay type: ADME, organism-based; set-up: dose 10 mg/kg, route intravenous; conditions: in vivo; how it was run: as §1
[10] = Oral bioavailability in rat at 10 mg/kg; assay type: ADME, organism-based; conditions: in vivo; how it was run: as §1
[11] = Volume of distribution at steady state in rat at 10 mg/kg, iv; assay type: ADME, organism-based; set-up: dose 10 mg/kg, route intravenous; conditions: in vivo, read-out: Vdss; how it was run: as §1

Hepatocyte growth factor receptor, sequence (P08581 whole entry): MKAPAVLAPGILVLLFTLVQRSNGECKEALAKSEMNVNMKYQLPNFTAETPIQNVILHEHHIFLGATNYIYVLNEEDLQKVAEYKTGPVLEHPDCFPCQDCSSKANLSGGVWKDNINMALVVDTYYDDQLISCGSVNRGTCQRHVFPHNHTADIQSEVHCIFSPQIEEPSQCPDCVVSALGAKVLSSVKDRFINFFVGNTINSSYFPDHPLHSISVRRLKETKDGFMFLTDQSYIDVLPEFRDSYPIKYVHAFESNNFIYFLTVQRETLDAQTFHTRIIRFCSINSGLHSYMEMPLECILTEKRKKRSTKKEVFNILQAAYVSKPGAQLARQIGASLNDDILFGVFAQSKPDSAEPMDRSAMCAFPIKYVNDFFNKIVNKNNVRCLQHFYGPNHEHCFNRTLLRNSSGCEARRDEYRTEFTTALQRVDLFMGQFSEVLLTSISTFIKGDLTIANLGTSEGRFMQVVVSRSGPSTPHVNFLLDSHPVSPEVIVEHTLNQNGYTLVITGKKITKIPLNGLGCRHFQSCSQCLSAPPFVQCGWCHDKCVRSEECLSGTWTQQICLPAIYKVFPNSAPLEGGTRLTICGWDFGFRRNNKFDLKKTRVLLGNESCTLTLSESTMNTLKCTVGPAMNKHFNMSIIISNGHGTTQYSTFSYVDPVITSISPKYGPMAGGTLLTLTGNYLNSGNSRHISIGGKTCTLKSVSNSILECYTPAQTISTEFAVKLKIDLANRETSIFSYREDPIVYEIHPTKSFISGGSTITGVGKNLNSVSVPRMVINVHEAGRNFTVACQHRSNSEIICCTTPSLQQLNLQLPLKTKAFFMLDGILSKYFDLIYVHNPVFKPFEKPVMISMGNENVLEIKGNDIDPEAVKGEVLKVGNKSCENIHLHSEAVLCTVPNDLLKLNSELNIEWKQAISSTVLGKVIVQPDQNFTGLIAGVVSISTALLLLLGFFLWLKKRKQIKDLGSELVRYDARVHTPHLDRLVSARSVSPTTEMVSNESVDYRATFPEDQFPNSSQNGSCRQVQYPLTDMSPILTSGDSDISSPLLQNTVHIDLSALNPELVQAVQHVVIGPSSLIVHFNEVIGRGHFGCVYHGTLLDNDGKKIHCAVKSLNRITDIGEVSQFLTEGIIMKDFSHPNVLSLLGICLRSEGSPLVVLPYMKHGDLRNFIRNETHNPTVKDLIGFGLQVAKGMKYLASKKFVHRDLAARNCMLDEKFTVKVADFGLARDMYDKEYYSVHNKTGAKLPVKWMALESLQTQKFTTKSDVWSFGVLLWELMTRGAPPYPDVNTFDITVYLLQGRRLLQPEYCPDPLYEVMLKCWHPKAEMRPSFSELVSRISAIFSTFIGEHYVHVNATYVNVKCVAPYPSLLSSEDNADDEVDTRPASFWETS
High affinity nerve growth factor receptor, sequence (P04629 whole entry): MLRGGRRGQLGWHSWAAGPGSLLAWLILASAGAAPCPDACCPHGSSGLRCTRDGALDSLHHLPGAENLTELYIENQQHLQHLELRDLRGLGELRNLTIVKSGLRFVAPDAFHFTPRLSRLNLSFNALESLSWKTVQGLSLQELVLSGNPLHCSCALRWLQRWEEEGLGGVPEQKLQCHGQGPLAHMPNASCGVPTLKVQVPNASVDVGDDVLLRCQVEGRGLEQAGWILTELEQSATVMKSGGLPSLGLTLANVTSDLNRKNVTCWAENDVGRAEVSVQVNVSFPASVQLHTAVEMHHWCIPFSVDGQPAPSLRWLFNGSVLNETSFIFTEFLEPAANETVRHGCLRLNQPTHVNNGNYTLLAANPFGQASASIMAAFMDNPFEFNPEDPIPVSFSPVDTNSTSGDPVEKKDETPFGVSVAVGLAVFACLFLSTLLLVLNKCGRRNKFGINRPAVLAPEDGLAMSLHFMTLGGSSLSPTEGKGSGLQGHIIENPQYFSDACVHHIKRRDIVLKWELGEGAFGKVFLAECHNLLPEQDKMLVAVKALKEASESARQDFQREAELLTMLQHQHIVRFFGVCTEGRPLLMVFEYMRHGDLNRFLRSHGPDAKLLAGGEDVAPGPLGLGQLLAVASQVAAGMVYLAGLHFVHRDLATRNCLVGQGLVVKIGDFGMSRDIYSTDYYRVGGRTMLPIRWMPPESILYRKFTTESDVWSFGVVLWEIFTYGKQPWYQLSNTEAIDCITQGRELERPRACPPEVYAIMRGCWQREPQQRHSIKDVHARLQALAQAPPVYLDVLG
Macrophage-stimulating protein receptor, sequence (Q04912 25-304 limits assumed): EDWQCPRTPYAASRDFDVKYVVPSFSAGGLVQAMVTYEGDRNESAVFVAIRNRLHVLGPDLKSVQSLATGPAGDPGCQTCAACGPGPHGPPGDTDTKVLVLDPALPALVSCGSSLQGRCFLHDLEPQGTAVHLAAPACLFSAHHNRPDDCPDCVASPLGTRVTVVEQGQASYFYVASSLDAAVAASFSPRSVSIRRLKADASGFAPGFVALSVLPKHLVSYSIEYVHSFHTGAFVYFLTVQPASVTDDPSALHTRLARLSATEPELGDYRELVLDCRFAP
Macrophage-stimulating protein receptor, sequence (Q04912 310-1400 limits assumed): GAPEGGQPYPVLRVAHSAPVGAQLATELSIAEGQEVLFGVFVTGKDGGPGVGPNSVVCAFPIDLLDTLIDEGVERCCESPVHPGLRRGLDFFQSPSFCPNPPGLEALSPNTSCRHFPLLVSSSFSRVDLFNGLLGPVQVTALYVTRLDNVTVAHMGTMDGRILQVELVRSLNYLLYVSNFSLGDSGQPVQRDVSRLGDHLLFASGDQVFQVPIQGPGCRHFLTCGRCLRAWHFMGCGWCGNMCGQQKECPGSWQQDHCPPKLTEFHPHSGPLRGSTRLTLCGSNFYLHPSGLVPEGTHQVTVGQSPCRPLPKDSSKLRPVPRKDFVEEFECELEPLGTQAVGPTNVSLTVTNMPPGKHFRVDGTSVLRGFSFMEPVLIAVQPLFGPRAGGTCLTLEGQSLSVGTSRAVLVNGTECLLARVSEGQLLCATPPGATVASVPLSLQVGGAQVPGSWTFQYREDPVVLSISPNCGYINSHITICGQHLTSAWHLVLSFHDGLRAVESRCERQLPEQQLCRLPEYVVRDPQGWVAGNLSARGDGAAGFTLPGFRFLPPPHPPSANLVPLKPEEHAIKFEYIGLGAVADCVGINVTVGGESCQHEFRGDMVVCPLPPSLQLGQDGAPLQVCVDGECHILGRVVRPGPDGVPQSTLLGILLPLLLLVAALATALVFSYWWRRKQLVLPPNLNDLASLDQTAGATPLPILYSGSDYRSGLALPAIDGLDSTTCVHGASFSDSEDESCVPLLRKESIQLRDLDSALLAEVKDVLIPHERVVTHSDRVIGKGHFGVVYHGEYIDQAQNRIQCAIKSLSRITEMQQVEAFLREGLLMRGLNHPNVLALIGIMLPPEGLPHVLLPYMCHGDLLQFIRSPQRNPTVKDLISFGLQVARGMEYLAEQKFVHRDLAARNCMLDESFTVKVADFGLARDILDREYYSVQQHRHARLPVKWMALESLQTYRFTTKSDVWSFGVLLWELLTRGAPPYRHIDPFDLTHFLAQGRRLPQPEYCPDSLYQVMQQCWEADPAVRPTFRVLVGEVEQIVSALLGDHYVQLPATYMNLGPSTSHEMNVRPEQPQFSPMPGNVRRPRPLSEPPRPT

| SMILES | IC50 [1] | GI50 (MKN-45) | GI50 (SNU-5) | GI50 [2] | GI50 (NCI-N87) | further results |
| --- | --- | --- | --- | --- | --- | --- |
| O=c1[nH]ccc2c(Cc3nnc4ccc(-c5ccccc5Cl)nn34)cccc12 | 4 nM | – | – | – | – | – |
| O=c1[nH]ccc2c(Cc3nnc4ccc(N5CCCC5)nn34)cccc12 | 27 nM | – | – | – | – | – |
| Cn1ccc2c(Cc3nnc4ccc(-c5cccc(F)c5)nn34)cccc2c1=O | 73 nM | – | – | – | – | – |
| Cc1ccccc1-c1ccc2nnc(Cc3cccc4c(=O)[nH]ccc34)n2n1 | 72 nM | – | – | – | – | – |
| COc1cccc(-c2ccc3nnc(Cc4cccc5c(=O)[nH]ccc45)n3n2)c1 | 5 nM | 95 nM | 130 nM | 100 nM | > 10000 nM | – |
| O=c1[nH]ccc2c(Cc3nnc4ccc(-c5csc6ccccc56)nn34)cccc12 | 14 nM | – | – | – | – | – |
| N#Cc1cccc(-c2ccc3nnc(Cc4cccc5c(=O)[nH]ccc45)n3n2)c1 | 3 nM | 36 nM | 120 nM | 59 nM | > 10000 nM | – |
| O=c1[nH]ccc2c(Cc3nnc4ccc(-c5cn[nH]c5)nn34)cccc12 | 5 nM | – | – | – | – | – |
| O=c1[nH]ccc2c(Cc3nnc4ccc(-c5ccsc5)nn34)cccc12 | 4 nM | 32 nM | 56 nM | 170 nM | > 10000 nM | – |
| O=c1[nH]ccc2c(Cc3nnc4ccc(-c5cnn(C6CCNCC6)c5)nn34)cccc12 | 27 nM | – | – | – | – | – |

Now from value to compound, other results behind:

| IC50 [1] | GI50 (MKN-45) | GI50 (SNU-5) | SMILES | GI50 [2] | GI50 (NCI-N87) | further results |
| --- | --- | --- | --- | --- | --- | --- |
| 2 nM | – | – | O=c1[nH]ccc2c(Cc3nnc4ccc(-c5cnn(CCO)c5)nn34)cccc12 | – | – | – |
| 72 nM | – | – | CCn1ccc2c(Cc3nnc4ccc(-c5cccc(F)c5)nn34)cccc2c1=O | – | – | – |
| 4 nM | – | – | O=c1[nH]ccc2c(Cc3nnc4ccc(-c5cccc([N+](=O)[O-])c5)nn34)cccc12 | – | – | – |
| 7 nM | 11 nM | 19 nM | O=c1[nH]ccc2c(Cc3nnc4ccc(-c5cccc(Cl)c5)nn34)cccc12 | 53 nM | > 10000 nM | – |
| 29 nM | – | – | O=c1[nH]ccc2c(Cc3nnc4ccc(N5CCCCC5)nn34)cccc12 | – | – | – |
| 3 nM | 42 nM | 52 nM | O=c1[nH]ccc2c(Cc3nnc4ccc(-c5cccc(F)c5)nn34)cccc12 | 130 nM | > 10000 nM | – |
| 3 nM | 38 nM | 59 nM | O=c1[nH]ccc2c(Cc3nnc4ccc(-c5ccccc5)nn34)cccc12 | 71 nM | > 10000 nM | IC50 [3]: > 10000 nM; IC50 [4]: > 10000 nM; IC50 [5]: > 10000 nM; IC50 (Aurora kinase A): > 10000 nM; Cmax [6]: 300 ng/mL; AUC [7]: 11200 ng·h/mL; AUC [8]: 3900 ng·h/mL; clearance [9]: 13.3 mL/min/kg; bioavailability [10]: 35%; Vd [11]: 6.4 L/kg |
| 5 nM | 420 nM | 450 nM | O=c1[nH]ccc2c(Cc3nnc4ccc(-c5cccnc5)nn34)cccc12 | 400 nM | > 10000 nM | – |
| 2 nM | 130 nM | 690 nM | Cn1cc(-c2ccc3nnc(Cc4cccc5c(=O)[nH]ccc45)n3n2)cn1 | 64 nM | > 10000 nM | IC50 [3]: > 10000 nM; IC50 [4]: > 10000 nM; IC50 [5]: > 10000 nM; IC50 (Aurora kinase A): > 10000 nM |
| 3 nM | 470 nM | 1100 nM | O=c1[nH]ccc2c(Cc3nnc4ccc(-c5cccc(O)c5)nn34)cccc12 | 600 nM | > 10000 nM | – |
